Test results taken from ChEMBL document CHEMBL1124663, “Design, synthesis, antineoplastic activity, and chemical properties of bis(carbamate) derivatives of 4,5-bis(hydroxymethyl)imidazole” (J Med Chem, 1989).

What was measured:
Mus musculus [1] = test: Ability of 200 mg/kg of compound to kill tumor cells in mice is expressed as the log of the tumor cell population at the onset of treatment minus the log of the tumor cell population at the end of treatment.; assay type: functional
Mus musculus [2] = test: The percent of the median survival time of test mice compared to control mice is determined for mice administered with 12.5 mg/kg compound.; assay type: functional
Mus musculus [3] = test: Body Weight Difference (BWD) of test animals administered with 200 mg/kg compound is determined on day 5 for P388 tumor cells; assay type: functional
Procedure, shortened: (§1)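 P388 leukaemia: about 10^6 cells in ascitic fluid inoculated ip on day 0 (CD2F1 mice). Compound given ip in normal saline as a freshly prepared solution or suspension, once daily on days 1–5. Treated-minus-control body weight difference in g, taken as day 5 minus day 1 weight. Groups of six.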

Mus musculus [4] = test: Body Weight Difference (BWD) of test animals administered with 12.5 mg/kg compound is determined on day 5 for P388 tumor cells; assay type: functional; procedure, shortened: as §1
Mus musculus [5] = test: Toxicity day evaluation was carried out on day 5 for animal dosed with 400 mg/kg compound; 3/6; assay type: organism-based; parameters: dose 400 mg/kg; conditions: in vivo
Mus musculus [6] = test: Body Weight Difference (BWD) of test animals administered with 50 mg/kg compound is determined on day 5 for P388 tumor cells; assay type: functional; procedure, shortened: as §1
Mus musculus [7] = test: Ability of 100 mg/kg of compound to kill tumor cells in mice is expressed as the log of the tumor cell population at the onset of treatment minus the log of the tumor cell population at the end of treatment.; assay type: functional
Mus musculus [8] = test: Toxicity day evaluation was carried out on day 5 for animal dosed with 200 mg/kg compound; 6/6; assay type: organism-based; parameters: dose 200 mg/kg; conditions: in vivo
Mus musculus [9] = test: Toxicity day evaluation was carried out on day 5 for animal dosed with 100 mg/kg compound; 6/6; assay type: organism-based; parameters: dose 100 mg/kg; conditions: in vivo
Mus musculus [10] = test: Toxicity day evaluation was carried out on day 5 for animal dosed with 12.5 mg/kg compound; 6/6; assay type: organism-based; parameters: dose 12.5 mg/kg; conditions: in vivo
Mus musculus [11] = test: Body Weight Difference (BWD) of test animals administered with 400 mg/kg compound is determined on day 5 for P388 tumor cells; assay type: functional; procedure, shortened: as §1
Mus musculus [12] = test: Toxicity day evaluation was carried out on day 5 for animal dosed with 25 mg/kg compound; 6/6; assay type: organism-based; parameters: dose 25 mg/kg; conditions: in vivo
Mus musculus [13] = test: Toxicity day evaluation was carried out on day 5 for animal dosed with 50 mg/kg compound; 6/6; assay type: organism-based; parameters: dose 50 mg/kg; conditions: in vivo
Mus musculus [14] = test: Body Weight Difference (BWD) of test animals administered with 100 mg/kg compound is determined on day 5 for P388 tumor cells; assay type: functional; procedure, shortened: as §1
Mus musculus [15] = test: Body Weight Difference (BWD) of test animals administered with 25 mg/kg compound is determined on day 5 for P388 tumor cells; assay type: functional; procedure, shortened: as §1
Mus musculus [16] = test: The percent of the median survival time of test mice compared to control mice is determined for mice administered with 50 mg/kg compound.; assay type: functional
Mus musculus [17] = test: Ability of 50 mg/kg of compound to kill tumor cells in mice is expressed as the log of the tumor cell population at the onset of treatment minus the log of the tumor cell population at the end of treatment.; assay type: functional
Mus musculus [18] = test: The percent of the median survival time of test mice compared to control mice is determined for mice administered with 100 mg/kg compound; assay type: functional
Mus musculus [19] = test: Toxicity day evaluation was carried out on day 5 for animal dosed with 400 mg/kg compound; 6/6; assay type: organism-based; parameters: dose 400 mg/kg; conditions: in vivo
Mus musculus [20] = test: The percent of the median survival time of test mice compared to control mice is determined for mice administered with 200 mg/kg compound; assay type: functional
Mus musculus [21] = test: The percent of the median survival time of test mice compared to control mice is determined for mice administered with 400 mg/kg compound; assay type: functional
Mus musculus [22] = test: Toxicity day evaluation was carried out on day 5 for animal dosed with 12.5 mg/kg compound. Number of animals in initial test groups were 5; assay type: organism-based; parameters: dose 12.5 mg/kg; conditions: in vivo
Mus musculus [23] = test: Toxicity day evaluation was carried out on day 5 for animal dosed with 50 mg/kg compound. Number of animals in initial test groups were 5; assay type: organism-based; parameters: dose 50 mg/kg; conditions: in vivo
Mus musculus [24] = test: Body Weight Difference (BWD) of test animals with P388 administered with 200 mg/kg compound is determined; assay type: functional; procedure, shortened: as §1
Mus musculus [25] = test: Body Weight Difference (BWD) of test animals with P388 administered with 12.5 mg/kg compound is determined; assay type: functional; procedure, shortened: as §1
Mus musculus [26] = test: Toxicity day evaluation was carried out on day 5 for animal dosed with 200 mg/kg compound. Number of animals in initial test groups were 5; assay type: organism-based; parameters: dose 200 mg/kg; conditions: in vivo
Mus musculus [27] = test: Body Weight Difference (BWD) of test animals with P388 administered with 100 mg/kg compound is determined; assay type: functional; procedure, shortened: as §1
Mus musculus [28] = test: Toxicity day evaluation was carried out on day 5 for animal dosed with 100 mg/kg compound. Number of animals in initial test groups were 5; assay type: organism-based; parameters: dose 100 mg/kg; conditions: in vivo
Mus musculus [29] = test: Toxicity day evaluation was carried out on day 5 for animal dosed with 25 mg/kg compound. Number of animals in initial test groups were 5; assay type: organism-based; parameters: dose 25 mg/kg; conditions: in vivo
Mus musculus [30] = test: Body Weight Difference (BWD) of test animals with P388 administered with 25 mg/kg compound is determined; assay type: functional; procedure, shortened: as §1
Mus musculus [31] = test: Body Weight Difference (BWD) of test animals with P388 administered with 50 mg/kg compound is determined; assay type: functional; procedure, shortened: as §1
Mus musculus [32] = test: Toxicity day evaluation was carried out on day 5 for animal dosed with 100 mg/kg compound; 5/5; assay type: organism-based; parameters: dose 100 mg/kg; conditions: in vivo
Mus musculus [33] = test: The percent of the median survival time of test mice compared to control mice is determined for mice administered with 12.5 mg/kg compound; assay type: functional
Mus musculus [34] = test: Toxicity day evaluation was carried out on day 5 for animal dosed with 50 mg/kg compound; 5/5; assay type: organism-based; parameters: dose 50 mg/kg; conditions: in vivo
Mus musculus [35] = test: Toxicity day evaluation was carried out on day 5 for animal dosed with 25 mg/kg compound; 5/5; assay type: organism-based; parameters: dose 25 mg/kg; conditions: in vivo
Mus musculus [36] = test: Toxicity day evaluation was carried out on day 5 for animal dosed with 12.5 mg/kg compound; 5/5; assay type: organism-based; parameters: dose 12.5 mg/kg; conditions: in vivo
Mus musculus [37] = test: Toxicity day evaluation was carried out on day 5 for animal dosed with 200 mg/kg compound; 5/5; assay type: organism-based; parameters: dose 200 mg/kg; conditions: in vivo
Mus musculus [38] = test: The percent of the median survival time of test mice compared to control mice is determined for mice administered with 25 mg/kg compound; assay type: functional
Mus musculus [39] = test: Toxicity day evaluation was carried out on day 5 for animal dosed with 200 mg/kg compound; 5/6; assay type: organism-based; parameters: dose 200 mg/kg; conditions: in vivo
Mus musculus [40] = test: Ability of 200 mg/kg of compound to kill tumor cells in mice is expressed as the log of the tumor cell population at the onset of treatment minus the log of the tumor cell population at the end of treatment; assay type: functional
Mus musculus [41] = test: Ability of 25 mg/kg of compound to kill tumor cells in mice is expressed as the log of the tumor cell population at the onset of treatment minus the log of the tumor cell population at the end of treatment; assay type: functional
Mus musculus [42] = test: The percent of the median survival time of test mice compared to control mice is determined for mice administered with 50 mg/kg compound; assay type: functional

| Structure (SMILES) | T/C (Mus musculus [2]) | BWD (Mus musculus [3]) | BWD (Mus musculus [4]) | BWD (Mus musculus [6]) | Survivors / animals tested (Mus musculus [8]) | Survivors / animals tested (Mus musculus [9]) | Survivors / animals tested (Mus musculus [10]) | BWD (Mus musculus [11]) | Survivors / animals tested (Mus musculus [12]) | Survivors / animals tested (Mus musculus [13]) | BWD (Mus musculus [14]) | BWD (Mus musculus [15]) | T/C (Mus musculus [16]) | T/C (Mus musculus [18]) | Survivors / animals tested (Mus musculus [19]) | T/C (Mus musculus [20]) | T/C (Mus musculus [21]) | BWD (Mus musculus [24]) | BWD (Mus musculus [25]) | BWD (Mus musculus [27]) | also measured |
| --- | --- | --- | --- | --- | --- | --- | --- | --- | --- | --- | --- | --- | --- | --- | --- | --- | --- | --- | --- | --- | --- |
| CSc1nc(COC(=O)NC(C)C)c(COC(=O)NC(C)C)n1Cc1ccccc1 | 98% | -2.2 g | -0.2 g | -0.5 g | 6 | 6 | 6 | -3.2 g | 6 | 6 | -0.3 g | -1.5 g | 110% |  |  |  |  |  |  |  | KE (Mus musculus [1]): -0.32; Survivors / animals tested (Mus musculus [5]): 3; KE (Mus musculus [7]): -0.39; KE (Mus musculus [17]): -0.42 |
| CC(C)NC(=O)OCc1ncn(-c2ccccc2)c1COC(=O)NC(C)C |  | 0.2 g | -0.4 g | 0.8 g | 6 | 6 | 6 | -2.3 g | 6 | 6 | 0.6 g | -0.1 g | 97% | 91% | 6 | 90% | 90% |  |  |  |  |
| CNC(=O)OCc1nc(-c2ccccc2)n(C)c1COC(=O)NC | 98% |  |  |  |  |  |  |  |  |  |  |  |  |  |  |  |  | -2.2 g | -0.2 g | -1 g | Survivors / animals tested (Mus musculus [22]): 5; Survivors / animals tested (Mus musculus [23]): 5; Survivors / animals tested (Mus musculus [26]): 5; Survivors / animals tested (Mus musculus [28]): 5; Survivors / animals tested (Mus musculus [29]): 5; BWD (Mus musculus [30]): 0 g; BWD (Mus musculus [31]): -0.8 g |
| CNC(=O)OCc1ncn(-c2ccccc2)c1COC(=O)NC |  |  |  |  |  |  |  |  |  |  |  |  |  |  |  | 99% |  | -1.2 g | -0.4 g | -0.4 g | Survivors / animals tested (Mus musculus [32]): 5; T/C (Mus musculus [33]): 99%; Survivors / animals tested (Mus musculus [34]): 5; Survivors / animals tested (Mus musculus [35]): 5; Survivors / animals tested (Mus musculus [36]): 5; Survivors / animals tested (Mus musculus [37]): 5; T/C (Mus musculus [38]): 95%; BWD (Mus musculus [30]): 0.2 g; BWD (Mus musculus [31]): -0.8 g |
| CSc1nc(COC(=O)NC(C)C)c(COC(=O)NC(C)C)n1-c1ccccc1 |  | -2.8 g | -0.2 g | 0.3 g |  | 6 | 6 | -4.8 g | 6 | 6 | -2 g | 0.6 g |  | 97% | 6 | 90% | 100% |  |  |  | Survivors / animals tested (Mus musculus [39]): 5; KE (Mus musculus [40]): -1.64; KE (Mus musculus [41]): -1.55; T/C (Mus musculus [42]): 95% |
